In ChEMBL document CHEMBL4406821, “Novel dual inhibitors targeting CDK4 and VEGFR2 synergistically suppressed cancer progression and angiogenesis” (Eur J Med Chem, 2019):
The source made the active and inactive calls. The calls are words filed in the database; no cut-off is given here.

Columns and labels:
[1] = molecular target: MAP kinase-activated protein kinase 2 (Homo sapiens) (UniProt P49137); experiment: Inhibition of recombinant human MAPKAPK2 (46 to end residues) at 1 uM using KKLNRTLSVA as substrate incubated for 40 mins in presence of [gamma-33P]-ATP by scintillation counting method relative to control
[2] = molecular target: Mitogen-activated protein kinase kinase kinase 2 (Homo sapiens) (UniProt Q9Y2U5); experiment: Inhibition of recombinant human full length MEKK2 at 1 uM using myelin basic protein as substrate incubated for 40 mins in presence of [gamma-33P]-ATP by scintillation counting method relative to control
[3] = molecular target: Serine/threonine-protein kinase SIK3 (Homo sapiens) (UniProt Q9Y2K2); experiment: Inhibition of recombinant human SIK3 (1 to 307 residues) at 1 uM using KKKVSRSGLYRSPSMPENLNRPR as substrate incubated for 40 mins in presence of [gamma-33P]-ATP by scintillation counting method relative to control
[4] = molecular target: Fibroblast growth factor receptor 4 (Homo sapiens) (UniProt P22455); experiment: Inhibition of recombinant human FGFR4 (442 to 755 residues) at 1 uM using poly(Glu, Tyr) 4:1 as substrate incubated for 40 mins in presence of [gamma-33P]-ATP by scintillation counting method relative to control
Fibroblast growth factor receptor 4 (Homo sapiens), sequence (P22455 22-802 limits assumed): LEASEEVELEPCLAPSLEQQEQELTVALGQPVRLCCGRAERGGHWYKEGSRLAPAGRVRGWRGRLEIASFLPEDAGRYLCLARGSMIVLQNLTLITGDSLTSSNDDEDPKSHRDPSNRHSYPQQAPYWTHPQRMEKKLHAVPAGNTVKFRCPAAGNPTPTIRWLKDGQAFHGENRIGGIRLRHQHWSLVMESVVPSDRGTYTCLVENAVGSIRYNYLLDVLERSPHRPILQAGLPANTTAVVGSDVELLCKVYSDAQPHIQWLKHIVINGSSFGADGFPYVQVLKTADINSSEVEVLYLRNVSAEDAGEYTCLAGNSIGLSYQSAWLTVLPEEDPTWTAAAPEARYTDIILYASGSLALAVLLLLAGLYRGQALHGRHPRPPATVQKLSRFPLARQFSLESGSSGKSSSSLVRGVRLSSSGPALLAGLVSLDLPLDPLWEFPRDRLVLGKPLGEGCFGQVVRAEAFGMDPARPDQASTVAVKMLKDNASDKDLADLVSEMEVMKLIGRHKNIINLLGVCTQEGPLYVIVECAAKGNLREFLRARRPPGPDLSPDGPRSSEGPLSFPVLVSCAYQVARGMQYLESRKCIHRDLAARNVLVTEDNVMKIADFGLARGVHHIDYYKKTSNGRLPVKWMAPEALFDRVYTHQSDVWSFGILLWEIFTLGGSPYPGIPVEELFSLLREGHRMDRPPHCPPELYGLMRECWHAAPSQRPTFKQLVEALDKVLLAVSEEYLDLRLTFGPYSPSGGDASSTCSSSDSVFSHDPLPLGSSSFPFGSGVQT
How it was run: (§1)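 Tested at a single 1 uM in an outsourced commercial kinase-profiling panel, read as percent inhibition. Each value is the mean of two independent experiments.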

[5] = molecular target: Serine/threonine-protein kinase BRSK1 (Homo sapiens) (UniProt Q8TDC3); experiment: Inhibition of recombinant human BRSK1 (2 to end residues) at 1 uM using KKKVSRSGLYRSP as substrate incubated for 40 mins in presence of [gamma-33P]-ATP by scintillation counting method relative to control
Serine/threonine-protein kinase BRSK1 (Homo sapiens), sequence (Q8TDC3 whole entry): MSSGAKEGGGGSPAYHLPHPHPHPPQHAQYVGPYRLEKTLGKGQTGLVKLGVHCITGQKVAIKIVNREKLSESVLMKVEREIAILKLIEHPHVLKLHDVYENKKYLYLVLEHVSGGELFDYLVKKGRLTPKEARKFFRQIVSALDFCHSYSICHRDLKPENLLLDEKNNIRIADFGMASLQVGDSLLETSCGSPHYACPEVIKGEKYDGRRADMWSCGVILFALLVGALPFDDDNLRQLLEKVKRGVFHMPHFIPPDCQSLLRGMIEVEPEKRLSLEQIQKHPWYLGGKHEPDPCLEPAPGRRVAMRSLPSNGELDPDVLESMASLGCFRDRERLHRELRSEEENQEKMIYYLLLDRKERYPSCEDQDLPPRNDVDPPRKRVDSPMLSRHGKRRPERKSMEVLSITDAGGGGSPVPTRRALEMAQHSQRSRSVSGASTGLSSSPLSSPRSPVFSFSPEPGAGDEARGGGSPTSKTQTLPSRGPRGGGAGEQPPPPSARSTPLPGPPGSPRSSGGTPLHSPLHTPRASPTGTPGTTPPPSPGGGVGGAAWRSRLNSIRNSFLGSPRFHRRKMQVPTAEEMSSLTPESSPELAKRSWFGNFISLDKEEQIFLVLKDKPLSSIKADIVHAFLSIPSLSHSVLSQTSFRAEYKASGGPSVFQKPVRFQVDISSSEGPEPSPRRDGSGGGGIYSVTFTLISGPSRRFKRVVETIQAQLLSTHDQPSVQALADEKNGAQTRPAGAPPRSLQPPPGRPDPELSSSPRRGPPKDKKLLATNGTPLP
How it was run: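 Kinase panel profiling at 1 μM performed by Eurofins KinaseProfiler; percent inhibition reported as mean of two independent experiments.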

T47D = experiment: Induction of apoptosis in human T47D cells assessed as decrease in Rb phosphorylation incubated for 48 hrs by Western blot analysis; format: functional, cell-based
How it was run: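 Cancer cells were exposed to graded concentrations for 48 h, washed three times in PBS and lysed in RIPA buffer. Immunoblots were probed with anti-Rb, anti-phospho-Rb, anti-Ki67 and anti-Bcl-2, each at 1:1000. β-actin served as loading control.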

[6] = molecular target: Mitogen-activated protein kinase kinase kinase 11 (Homo sapiens) (UniProt Q16584); experiment: Inhibition of recombinant human MLK3 at 1 uM incubated for 40 mins in presence of [gamma-33P]-ATP by scintillation counting method relative to control
Mitogen-activated protein kinase kinase kinase 11 (Homo sapiens), sequence (Q16584 whole entry, looked up): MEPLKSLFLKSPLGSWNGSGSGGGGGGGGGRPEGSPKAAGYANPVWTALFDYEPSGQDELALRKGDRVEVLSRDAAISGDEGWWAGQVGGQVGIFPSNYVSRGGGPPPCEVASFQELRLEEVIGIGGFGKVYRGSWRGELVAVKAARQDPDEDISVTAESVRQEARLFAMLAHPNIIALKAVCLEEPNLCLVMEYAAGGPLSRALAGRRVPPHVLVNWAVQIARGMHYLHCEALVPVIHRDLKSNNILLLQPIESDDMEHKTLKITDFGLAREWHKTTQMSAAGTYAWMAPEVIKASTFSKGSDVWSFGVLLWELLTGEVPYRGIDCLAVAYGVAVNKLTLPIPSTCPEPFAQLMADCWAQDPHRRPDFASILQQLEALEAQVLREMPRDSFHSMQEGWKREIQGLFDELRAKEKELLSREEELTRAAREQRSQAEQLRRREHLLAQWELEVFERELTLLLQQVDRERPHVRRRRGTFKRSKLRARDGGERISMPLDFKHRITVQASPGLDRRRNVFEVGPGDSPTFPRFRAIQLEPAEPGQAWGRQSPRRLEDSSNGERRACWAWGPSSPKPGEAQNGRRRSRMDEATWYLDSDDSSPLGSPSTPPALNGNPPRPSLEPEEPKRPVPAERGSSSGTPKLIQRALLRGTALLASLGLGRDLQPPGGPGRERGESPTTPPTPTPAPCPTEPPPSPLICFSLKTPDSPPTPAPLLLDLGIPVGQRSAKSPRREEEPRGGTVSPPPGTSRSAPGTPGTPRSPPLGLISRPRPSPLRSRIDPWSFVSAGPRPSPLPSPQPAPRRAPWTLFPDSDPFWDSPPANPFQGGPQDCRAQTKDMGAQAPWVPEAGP

[7] = molecular target: Insulin-like growth factor 1 receptor (Homo sapiens) (UniProt P08069); experiment: Inhibition of recombinant human IGF1R (959 to end residues) at 1 uM using KKKSPGEYVNIEFG as substrate incubated for 40 mins in presence of [gamma-33P]-ATP by scintillation counting method relative to control
[8] = molecular target: Inhibitor of nuclear factor kappa-B kinase subunit beta (Homo sapiens) (UniProt O14920); experiment: Inhibition of recombinant human full length IKKbeta at 1 uM using peptide as substrate incubated for 40 mins in presence of [gamma-33P]-ATP by scintillation counting method relative to control
MDA-MB-231 = experiment: Induction of apoptosis in human MDA-MB-231 cells assessed as increase in late apoptotic cells at 20 to 40 nM incubated for 48 hrs by annexin V FITC and propidium iodide staining based flow cytometry; format: functional, cell-based
How it was run: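 Annexin V-FITC/PI double staining with flow-cytometric readout. MDA-MB-231, T-47D, SiHa and HeLa cells were treated with graded concentrations for 48 h. MDA-MB-231 and T-47D were grown in DMEM and SiHa in 1640 medium, each with 10% FBS and 1% penicillin/streptomycin at 37°C under 5% CO2. Early- and late-stage apoptotic fractions were scored.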

[9] = molecular target: Serine/threonine-protein kinase haspin (Homo sapiens) (UniProt Q8TF76); experiment: Inhibition of recombinant human Haspin (471 to end residues) at 1 uM using RARTLSFAEPG as substrate incubated for 40 mins in presence of [gamma-33P]-ATP by scintillation counting method relative to control
[10] = molecular target: Protein kinase C zeta type (Homo sapiens) (UniProt Q05513); experiment: Inhibition of recombinant human PKCzeta (2 to end residues) at 1 uM using ERMRPRKRQGSVRRRV as substrate incubated for 40 mins in presence of [gamma-33P]-ATP by scintillation counting method relative to control
Protein kinase C zeta type (Homo sapiens), sequence (Q05513 whole entry): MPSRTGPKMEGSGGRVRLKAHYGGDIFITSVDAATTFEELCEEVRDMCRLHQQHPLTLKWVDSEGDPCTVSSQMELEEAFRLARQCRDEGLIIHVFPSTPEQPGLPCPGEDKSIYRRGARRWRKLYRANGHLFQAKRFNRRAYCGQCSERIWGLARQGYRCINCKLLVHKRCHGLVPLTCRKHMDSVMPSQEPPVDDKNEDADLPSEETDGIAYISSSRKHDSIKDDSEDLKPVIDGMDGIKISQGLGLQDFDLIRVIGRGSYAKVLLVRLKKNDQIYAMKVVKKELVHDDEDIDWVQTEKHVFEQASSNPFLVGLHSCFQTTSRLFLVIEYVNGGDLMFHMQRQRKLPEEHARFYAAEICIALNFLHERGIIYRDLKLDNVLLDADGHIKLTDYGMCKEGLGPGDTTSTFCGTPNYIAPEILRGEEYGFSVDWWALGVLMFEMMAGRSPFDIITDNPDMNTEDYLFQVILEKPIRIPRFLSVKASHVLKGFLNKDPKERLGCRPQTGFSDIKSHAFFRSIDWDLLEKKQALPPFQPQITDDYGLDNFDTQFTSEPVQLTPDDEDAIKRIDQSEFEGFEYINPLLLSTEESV

[11] = Toxicity in NOD/SCID BALB/c mouse xenografted with human SiHa cells assessed as effect on blood parameter by measuring platelet content at 40 mg/kg, po administered once two days for 4 times by hematology analyzer; format: organism-based; conditions: in vivo
[12] = molecular target: Tyrosine-protein kinase Fgr (Homo sapiens) (UniProt P09769); experiment: Inhibition of recombinant human FGR (2 to end residues) at 1 uM using poly(Glu, Tyr) 4:1 as substrate incubated for 40 mins in presence of [gamma-33P]-ATP by scintillation counting method relative to control
[13] = molecular target: Serine/threonine-protein kinase/endoribonuclease IRE1 (Homo sapiens) (UniProt O75460); experiment: Inhibition of recombinant human IRE1 (465 to end residues) at 1 uM using myelin basic protein as substrate incubated for 40 mins in presence of [gamma-33P]-ATP by scintillation counting method relative to control
Serine/threonine-protein kinase/endoribonuclease IRE1 (Homo sapiens), sequence (O75460 19-977 limits assumed): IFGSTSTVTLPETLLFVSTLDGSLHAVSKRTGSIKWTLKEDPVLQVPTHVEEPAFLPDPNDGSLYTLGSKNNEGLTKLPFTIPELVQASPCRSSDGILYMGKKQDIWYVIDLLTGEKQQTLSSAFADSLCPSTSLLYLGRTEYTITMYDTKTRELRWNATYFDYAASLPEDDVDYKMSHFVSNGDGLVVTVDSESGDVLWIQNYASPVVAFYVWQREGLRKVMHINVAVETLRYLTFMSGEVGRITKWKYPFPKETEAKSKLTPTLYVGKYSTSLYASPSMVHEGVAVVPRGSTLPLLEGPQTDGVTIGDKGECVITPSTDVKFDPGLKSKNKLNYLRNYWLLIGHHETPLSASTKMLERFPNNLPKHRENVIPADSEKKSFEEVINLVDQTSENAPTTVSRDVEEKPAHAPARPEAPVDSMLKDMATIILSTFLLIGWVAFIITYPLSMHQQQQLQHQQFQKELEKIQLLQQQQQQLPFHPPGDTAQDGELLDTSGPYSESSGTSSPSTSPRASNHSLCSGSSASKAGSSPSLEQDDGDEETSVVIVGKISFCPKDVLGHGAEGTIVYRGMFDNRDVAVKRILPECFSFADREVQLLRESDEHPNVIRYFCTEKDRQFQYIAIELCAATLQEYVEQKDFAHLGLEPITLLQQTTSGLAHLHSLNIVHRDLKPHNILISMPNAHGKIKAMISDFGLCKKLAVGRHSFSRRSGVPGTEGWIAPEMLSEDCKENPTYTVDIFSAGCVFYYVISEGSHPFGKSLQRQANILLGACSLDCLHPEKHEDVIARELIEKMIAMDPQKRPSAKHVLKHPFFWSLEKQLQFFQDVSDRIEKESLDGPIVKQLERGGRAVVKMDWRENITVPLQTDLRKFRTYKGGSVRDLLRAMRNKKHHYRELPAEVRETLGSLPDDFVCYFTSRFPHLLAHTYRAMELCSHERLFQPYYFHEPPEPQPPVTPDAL

[14] = molecular target: Serine/threonine-protein kinase WNK3 (Homo sapiens) (UniProt Q9BYP7); experiment: Inhibition of recombinant human WNK3 (1 to 434 residues) at 1 uM using myelin basic protein as substrate incubated for 40 mins in presence of [gamma-33P]-ATP by scintillation counting method relative to control
[15] = molecular target: MAPK/MAK/MRK overlapping kinase (Homo sapiens) (UniProt Q9UQ07); experiment: Inhibition of recombinant human MOK (1 to 343 residues) at 1 uM using RSRSRSRSRSRSRSR as substrate incubated for 40 mins in presence of [gamma-33P]-ATP by scintillation counting method relative to control
MAPK/MAK/MRK overlapping kinase (Homo sapiens), sequence (Q9UQ07 whole entry, the tested form may be a part): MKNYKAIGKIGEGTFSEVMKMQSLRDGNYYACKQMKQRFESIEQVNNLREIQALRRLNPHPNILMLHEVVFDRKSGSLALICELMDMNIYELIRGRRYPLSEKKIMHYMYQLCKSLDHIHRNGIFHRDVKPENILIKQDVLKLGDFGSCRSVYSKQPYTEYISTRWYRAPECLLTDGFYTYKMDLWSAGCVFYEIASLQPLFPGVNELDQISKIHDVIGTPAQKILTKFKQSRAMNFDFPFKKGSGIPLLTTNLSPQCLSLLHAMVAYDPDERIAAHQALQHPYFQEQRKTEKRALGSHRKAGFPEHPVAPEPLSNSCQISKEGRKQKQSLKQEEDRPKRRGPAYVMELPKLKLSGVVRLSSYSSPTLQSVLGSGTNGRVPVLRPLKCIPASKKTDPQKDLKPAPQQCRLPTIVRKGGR

[16] = molecular target: Serine/threonine-protein kinase VRK1 (Homo sapiens) (UniProt Q99986); experiment: Inhibition of recombinant human VRK1 at 1 uM incubated for 40 mins in presence of [gamma-33P]-ATP by scintillation counting method relative to control
Serine/threonine-protein kinase VRK1 (Homo sapiens), sequence (Q99986 whole entry, the tested form may be a part): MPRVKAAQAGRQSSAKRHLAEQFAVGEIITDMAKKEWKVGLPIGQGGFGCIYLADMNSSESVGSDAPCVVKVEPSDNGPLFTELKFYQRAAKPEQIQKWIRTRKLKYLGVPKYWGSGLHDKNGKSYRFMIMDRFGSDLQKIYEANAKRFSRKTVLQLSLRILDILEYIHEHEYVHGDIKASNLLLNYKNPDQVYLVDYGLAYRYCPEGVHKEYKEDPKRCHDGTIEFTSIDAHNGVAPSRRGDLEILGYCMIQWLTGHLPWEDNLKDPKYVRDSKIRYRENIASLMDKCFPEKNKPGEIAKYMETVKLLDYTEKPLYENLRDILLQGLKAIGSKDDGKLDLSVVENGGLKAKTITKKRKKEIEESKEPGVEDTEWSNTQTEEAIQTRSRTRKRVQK

[17] = molecular target: Ribosomal protein S6 kinase beta-1 (Homo sapiens) (UniProt P23443); experiment: Inhibition of recombinant human p70S6K (1 to 421 residues) at 1 uM using KKRNRTLTV as substrate incubated for 40 mins in presence of [gamma-33P]-ATP by scintillation counting method relative to control
[18] = molecular target: eIF-2-alpha kinase GCN2 (Homo sapiens) (UniProt Q9P2K8); experiment: Inhibition of recombinant full length human GCN2 at 1 uM using RSRSRSRSRSRSRSR as substrate incubated for 40 mins in presence of [gamma-33P]-ATP by scintillation counting method relative to control; how it was run: as §1
HeLa = experiment: Inhibition of colony formation in human HeLa cells at 80 nM incubated for 5 days by crystal violet staining based light microscopy; format: functional, cell-based
How it was run: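 4 × 10^3 cells per well were cultured with graded concentrations for 5 days. Cells were then fixed with 20% methanol, stained with 0.5% crystal violet and photographed by light microscopy.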

Structure (SMILES): Cc1ccc(NC(=O)C2(C(=O)Nc3ccc(Nc4ncc(F)c(-c5cc(F)c6nc(C)n(C(C)C)c6c5)n4)cc3)CC2)cc1
- inhibition [1]: 12%
- inhibition [2]: 79%
- inhibition [3]: 43%
- inhibition [4]: 0%
- inhibition [5]: 14%
- Activity (T47D): Dose-dependent effect
- inhibition [6]: -2%
- inhibition [7]: 11%
- inhibition [8]: 11%
- Activity (MDA-MB-231): Active
- inhibition [9]: 22%
- inhibition [10]: 4%
- Activity [11]: Non-Toxic
- inhibition [12]: 55%
- inhibition [13]: 33%
- inhibition [14]: 17%
- inhibition [15]: 25%
- inhibition [16]: 9%
- inhibition [17]: 63%
- inhibition [18]: 0%

Structure (SMILES): COc1cc2nccc(Oc3ccc(NC(=O)C4(C(=O)Nc5ccc(F)cc5)CC4)cc3)c2cc1OC [CABOZANTINIB]
- inhibition (HeLa): Active
